# ChEMBL document CHEMBL1155675, “New triterpenoid sulfates from the red alga Tricleocarpa fragilis” (J Nat Prod, 2000)
# Assays:
# P388 = test: Cytotoxicity against mouse P388 cells; type: functional, cell-based
# Artemia [1] = test: Toxicity against brine shrimp assessed as immobilization at 17 ug/ml; type: organism-based; conditions: in vivo
# Summary of the method: (§1)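 Brine shrimp immobilization was scored in a 96-well plate format and reported as percent immobilization with 90% confidence intervals. Where both monovalent and divalent cation salts of a sulfate were isolated, the divalent cation salt was the one tested.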
# A549 = test: Cytotoxicity against human A549 cells; type: functional, cell-based
# [2] = Cytotoxicity against human MEL28 cells; type: functional, cell-based; conditions: SK-MEL-28
# HT-29 = test: Cytotoxicity against human HT29 cells; type: functional, cell-based
# Artemia [3] = test: Toxicity against brine shrimp assessed as immobilization at 50 ug/ml; type: organism-based; conditions: in vivo; summary of the method: as §1
SMILES,IC50 (P388),Activity (Artemia [1]),IC50 (A549),IC50 [2],IC50 (HT-29),Activity (Artemia [3])
COC(=O)[C@]1(C)[C@@H](OS(=O)(=O)O)CC[C@]23C[C@]24CC[C@]2(C)[C@@H]([C@H](C)C[C@@H](O)C=C(C)C)CC[C@@]2(C)[C@@H]4CC[C@@H]13,> 10 mg/L,55.7%,> 10 mg/L,> 10 mg/L,> 10 mg/L,–
COC(=O)[C@]1(C)[C@@H](OS(=O)(=O)O)CC[C@]23C[C@]24CC[C@]2(C)[C@@H]([C@H](C)CC(=O)C=C(C)C)CC[C@@]2(C)[C@@H]4CC[C@@H]13,> 10 mg/L,–,> 10 mg/L,> 10 mg/L,> 10 mg/L,–
CC(C)=C[C@H](O)C[C@@H](C)[C@H]1CC[C@@]2(C)[C@@H]3CC[C@H]4[C@](C)(CO)[C@@H](OS(=O)(=O)O)CC[C@@]45C[C@@]35CC[C@]12C,> 10 mg/L,47.1%,> 10 mg/L,> 10 mg/L,> 10 mg/L,–
CC(C)=CC(=O)C[C@@H](C)[C@H]1CC[C@@]2(C)[C@@H]3CC[C@H]4[C@](C)(CO)[C@@H](OS(=O)(=O)O)CC[C@@]45C[C@@]35CC[C@]12C,> 2 mg/L,–,> 2 mg/L,> 2 mg/L,> 2 mg/L,–
CC(C)=C[C@H](O)C[C@@H](C)[C@H]1CC[C@@]2(C)[C@@H]3CC[C@H]4C(C)(C)[C@@H](OS(=O)(=O)O)CC[C@@]45C[C@@]35CC[C@]12C,> 2 mg/L,–,> 2 mg/L,> 2 mg/L,> 2 mg/L,–
CC(C)=CC(=O)C[C@@H](C)[C@H]1CC[C@@]2(C)[C@@H]3CC[C@H]4C(C)(C)[C@@H](OS(=O)(=O)O)CC[C@@]45C[C@@]35CC[C@]12C,> 10 mg/L,–,> 10 mg/L,> 10 mg/L,> 10 mg/L,–
COC(=O)[C@@H]1[C@@H](OS(=O)(=O)O)CC[C@]23C[C@]24CC[C@]2(C)[C@@H]([C@H](C)C[C@@H](O)C=C(C)C)CC[C@@]2(C)[C@@H]4CC[C@@H]13,> 1 mg/L,–,> 1 mg/L,> 1 mg/L,> 1 mg/L,39.1%
COC(=O)[C@@H]1[C@@H](OS(=O)(=O)O)CC[C@]23C[C@]24CC[C@]2(C)[C@@H]([C@H](C)CC(=O)C=C(C)C)CC[C@@]2(C)[C@@H]4CC[C@@H]13,> 1 mg/L,–,> 1 mg/L,> 1 mg/L,> 1 mg/L,–
COC(=O)[C@@H]1[C@@H](OS(=O)(=O)O)CC[C@]2(C)C3=C(CC[C@@H]12)[C@]1(C)CC[C@H]([C@H](C)C[C@@H](O)C=C(C)C)[C@@]1(C)CC3,> 2 mg/L,–,> 2 mg/L,> 2 mg/L,> 2 mg/L,–
COC(=O)[C@@H]1[C@@H](OS(=O)(=O)O)CC[C@]2(C)C3=C(CC[C@@H]12)[C@]1(C)CC[C@H]([C@H](C)CC(=O)C=C(C)C)[C@@]1(C)CC3,> 1 mg/L,–,> 1 mg/L,> 1 mg/L,> 1 mg/L,35.5%
COC(=O)[C@]1(C)[C@@H](OS(=O)(=O)[O-])CC[C@]23C[C@]24CC[C@]2(C)[C@@H]([C@H](C)CC(=O)C=C(C)C)CC[C@@]2(C)[C@@H]4CC[C@@H]13.COC(=O)[C@]1(C)[C@@H](OS(=O)(=O)[O-])CC[C@]23C[C@]24CC[C@]2(C)[C@@H]([C@H](C)CC(=O)C=C(C)C)CC[C@@]2(C)[C@@H]4CC[C@@H]13.[Ca+2],> 10 mg/L,–,> 10 mg/L,> 10 mg/L,> 10 mg/L,–
COC(=O)[C@]1(C)[C@@H](OS(=O)(=O)[O-])CC[C@]23C[C@]24CC[C@]2(C)[C@@H]([C@H](C)CC(=O)C=C(C)C)CC[C@@]2(C)[C@@H]4CC[C@@H]13.COC(=O)[C@]1(C)[C@@H](OS(=O)(=O)[O-])CC[C@]23C[C@]24CC[C@]2(C)[C@@H]([C@H](C)CC(=O)C=C(C)C)CC[C@@]2(C)[C@@H]4CC[C@@H]13.[Mg+2],> 10 mg/L,–,> 10 mg/L,> 10 mg/L,> 10 mg/L,–
COC(=O)[C@]1(C)[C@@H](OS(=O)(=O)[O-])CC[C@]23C[C@]24CC[C@]2(C)[C@@H]([C@H](C)CC(=O)C=C(C)C)CC[C@@]2(C)[C@@H]4CC[C@@H]13.[Na+],> 10 mg/L,–,> 10 mg/L,> 10 mg/L,> 10 mg/L,–
